Source: ChEMBL document CHEMBL3232966, “A new potential approach to block HIV-1 replication via protein-protein interaction and strand-transfer inhibition” (Bioorg Med Chem, 2014)
Activity calls are given as the source filed them. The calls are words filed in the database; no cut-off is given here.

Assays:
[1] = Inhibition of His-6-tagged HIV-1 integrase-recombinant flag-tagged LEDGF/p75 (unknown origin) interaction after 1hr by AlphaScreen assay
Outline: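 AlphaScreen. Ni-chelate acceptor and anti-flag donor beads were added (20 µg/ml each final), then incubated 1 h at 30 °C in low light. Acceptor-bead light emission was read.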

[2] = molecular target: Human immunodeficiency virus type 1 integrase (Human immunodeficiency virus 1, UniProt Q7ZJM1); test: Inhibition of HIV-1 integrase strand transfer activity using 3'-end biotin labelled oligonucleotide/5'-end digoxigenin labelled oligonucleotide as substrate after 1 hr by ELISA
Chain of Human immunodeficiency virus type 1 integrase (Q7ZJM1 whole entry): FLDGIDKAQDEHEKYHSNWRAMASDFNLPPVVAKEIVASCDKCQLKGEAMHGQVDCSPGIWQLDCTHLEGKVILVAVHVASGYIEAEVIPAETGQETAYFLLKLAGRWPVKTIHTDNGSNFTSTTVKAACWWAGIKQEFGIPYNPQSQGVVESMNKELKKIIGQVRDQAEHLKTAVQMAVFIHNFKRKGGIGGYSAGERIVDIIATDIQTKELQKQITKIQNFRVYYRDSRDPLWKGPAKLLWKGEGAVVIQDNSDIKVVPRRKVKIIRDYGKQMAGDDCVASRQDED
Outline: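 ELISA strand-transfer assay. Integrase (diluted in 750 mM NaCl, 10 mM Tris pH 7.6, 10% glycerol, 1 mM β-mercaptoethanol; 1.6 µM) was mixed with annealed oligonucleotides (7 nM): a 3'-biotin strand plus a 5'-digoxigenin strand lacking 3'-terminal GT. Buffer contained MgCl2, DTT, HEPES pH 7.5, 5% PEG and 15% DMSO. Incubation 1 h at 37 °C, NaOH denaturation, detection on avidin-coated plates.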

[3] = Selectivity index, ratio of CC50 for human MT4 cells to EC50 for HIV-1 3B; format: toxicity, cell-based; conditions: read-out: Ratio CC50/EC50
Outline: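 Ratio CC50/EC50. CC50 comes from the MTT viability assay on uninfected MT-4 cells. EC50 comes from the MTT protection assay on MT-4 cells infected with HIV(IIIB).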

[4] = test system: Human immunodeficiency virus 1; test: Antiviral activity against HIV-1 3B infected in MT4 cells assessed as inhibition of virus-induced cytopathic effect by MTT assay; format: functional, organism-based; conditions: Human immunodeficiency virus 1, 3B
Outline: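 MT-4 lymphocytes infected with 100–300 CCID50 of HIV(IIIB) stock (CCID50 titrated on MT-4 cells), with fivefold serial compound dilutions. Protection against virus-induced cytopathic effect read by MTT reduction to formazan, measured spectrophotometrically. EC50 = concentration giving 50% protection against CPE.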

[5] = Cytotoxicity against human MT4 cells assessed as cell viability by MTT assay; format: cell-based
Outline: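 Uninfected MT-4 lymphocytes exposed to fivefold serial compound dilutions, run in parallel with the antiviral test. Viability read by MTT reduction to formazan by mitochondrial dehydrogenase, measured spectrophotometrically. CC50 = concentration lowering MT-4 viability by 50%.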

[6] = Inhibition of His-6-tagged HIV-1 integrase-recombinant flag-tagged LEDGF/p75 (unknown origin) interaction at 100 uM after 1hr by AlphaScreen assay

O=C(O)/C(O)=C/C(=O)c1cn(Cc2ccc(C(F)(F)F)cc2)c2ccc(F)cc12
IC50 [1]: 17.8 µM
IC50 [2]: 1550 nM
selectivity ratio [3]: 2
EC50 [4]: 7.83 µM
CC50 [5]: 15 µM
inhibition [6]: 77%

O=C1OCC(C(=O)c2cn(Cc3ccc(-c4ccccc4)cc3)c3ccc(Cl)cc23)=C1O
IC50 [1]: 21.8 µM
inhibition [6]: 80%

O=C1OCC(C(=O)c2cn(Cc3ccc(C(F)(F)F)cc3)c3ccc(Cl)cc23)=C1O
IC50 [1]: 12.3 µM
inhibition [6]: 92%

O=C(O)/C(O)=C/C(=O)c1cn(Cc2ccc(-c3ccccc3)cc2)c2ccc(Cl)cc12
inhibition [6]: 31%

Cc1cc(C)c(Cn2cc(C(=O)C3=C(O)C(=O)OC3)c3cc(Cl)ccc32)c(C)c1
IC50 [1]: 23.6 µM
selectivity ratio [3]: 2
EC50 [4]: 19.8 µM
CC50 [5]: 40.5 µM
inhibition [6]: 85%

Cc1cc(C)cc(Cn2cc(C(=O)/C=C(\O)C(=O)O)c3c(O)cccc32)c1
IC50 [1]: 3.5 µM
selectivity ratio [3]: 10
EC50 [4]: 4.63 µM
CC50 [5]: 44 µM

COc1ccc2c(c1)c(C(=O)C1=C(O)C(=O)OC1)cn2Cc1ccc(-c2ccccc2)cc1
inhibition [6]: 51%

O=C1OCC(C(=O)c2cn(Cc3ccc(C(F)(F)F)cc3)c3ccc(F)cc23)=C1O
IC50 [1]: 12.2 µM
inhibition [6]: 65%

O=C1OCC(C(=O)c2cn(Cc3ccc(-c4ccccc4)cc3)c3ccc(F)cc23)=C1O
IC50 [1]: 15.8 µM
inhibition [6]: 89%

O=C(O)/C(O)=C/C(=O)c1cn(Cc2ccc(C(F)(F)F)cc2C(F)(F)F)c2ccc(Cl)cc12
IC50 [1]: 3.8 µM
inhibition [6]: 80%

Cc1cc(C)cc(Cn2cc(C(=O)C3=C(O)C(=O)OC3)c3cc(F)ccc32)c1
IC50 [1]: 20.3 µM
inhibition [6]: 73%

CC(C)(C)c1ccc(Cn2cc(C(=O)C3=C(O)C(=O)OC3)c3cc(Cl)ccc32)cc1
IC50 [1]: 52.5 µM
selectivity ratio [3]: 2
EC50 [4]: 23.4 µM
CC50 [5]: 53 µM
inhibition [6]: 83%

CC(C)(C)c1ccc(Cn2cc(C(=O)/C=C(\O)C(=O)O)c3cc(Cl)ccc32)cc1
IC50 [1]: 10 µM
inhibition [6]: 88%

COc1cccc2c1c(C(=O)/C=C(\O)C(=O)O)cn2Cc1ccc(F)cc1
IC50 [1]: 36.2 µM
selectivity ratio [3]: 70

COc1ccc2c(c1)c(C(=O)/C=C(\O)C(=O)O)cn2Cc1ccc(C(F)(F)F)cc1
inhibition [6]: 40%

Cc1cc(C)c(Cn2cc(C(=O)C3=C(O)C(=O)OC3)c3cc(F)ccc32)c(C)c1
IC50 [1]: 5.6 µM
selectivity ratio [3]: 2
EC50 [4]: 49 µM
CC50 [5]: 107 µM
inhibition [6]: 81%

Cc1cc(C)cc(Cn2cc(C(=O)/C=C(\O)C(=O)O)c3cc(F)ccc32)c1
inhibition [6]: 26%

CC(C)(C)c1ccc(Cn2cc(C(=O)/C=C(\O)C(=O)O)c3cc(F)ccc32)cc1
inhibition [6]: 33%

CC(C)(C)c1ccc(Cn2cc(C(=O)C3=C(O)C(=O)OC3)c3cc(F)ccc32)cc1
IC50 [1]: 36.2 µM
inhibition [6]: 96%

Cc1cc(C)cc(Cn2cc(C(=O)/C=C(\O)C(=O)O)c3cc(Cl)ccc32)c1
selectivity ratio [3]: > 2
EC50 [4]: 56.1 µM
CC50 [5]: > 125 µM
inhibition [6]: inactive

O=C(O)/C(O)=C/C(=O)c1cn(Cc2ccc(C(F)(F)F)cc2C(F)(F)F)c2ccc(F)cc12
inhibition [6]: inactive

COc1ccc2c(c1)c(C(=O)C1=C(O)C(=O)OC1)cn2Cc1ccc(C(F)(F)F)cc1C(F)(F)F
IC50 [1]: 39.5 µM
inhibition [6]: 61%

COc1ccc2c(c1)c(C(=O)C1=C(O)C(=O)OC1)cn2Cc1cc(C)cc(C)c1
inhibition [6]: 66%

COc1ccc2c(c1)c(C(=O)/C=C(\O)C(=O)O)cn2Cc1ccc(-c2ccccc2)cc1
IC50 [1]: > 100 µM
inhibition [6]: 59%

O=C(O)/C(O)=C/C(=O)c1cn(Cc2ccc(-c3ccccc3)cc2)c2ccc(F)cc12
IC50 [1]: 8.1 µM
inhibition [6]: 72%

O=C(O)/C(O)=C/C(=O)c1cn(Cc2ccc(C(F)(F)F)cc2)c2ccc(Cl)cc12
IC50 [1]: 32.9 µM
IC50 [2]: 260 nM
selectivity ratio [3]: 5
EC50 [4]: 5.09 µM
CC50 [5]: 23 µM
inhibition [6]: 80%

COc1ccc2c(c1)c(C(=O)/C=C(\O)C(=O)O)cn2Cc1ccc(C(C)(C)C)cc1
IC50 [1]: 91.7 µM
inhibition [6]: 65%

COc1ccc2c(c1)c(C(=O)C1=C(O)C(=O)OC1)cn2Cc1c(C)cc(C)cc1C
IC50 [1]: 33.2 µM
inhibition [6]: 82%

COc1ccc2c(c1)c(C(=O)C1=C(O)C(=O)OC1)cn2Cc1ccc(C(F)(F)F)cc1
IC50 [1]: 52.2 µM
inhibition [6]: 65%

COc1ccc2c(c1)c(C(=O)/C=C(\O)C(=O)O)cn2Cc1ccc(C(F)(F)F)cc1C(F)(F)F
inhibition [6]: 33%

COc1ccc2c(c1)c(C(=O)C1=C(O)C(=O)OC1)cn2Cc1ccc(C(C)(C)C)cc1
IC50 [1]: 17.1 µM
inhibition [6]: 93%

Cc1cc(C)c(Cn2cc(C(=O)/C=C(\O)C(=O)O)c3cc(Cl)ccc32)c(C)c1
IC50 [1]: > 100 µM
inhibition [6]: 59%

O=C1OCC(C(=O)c2cn(Cc3ccc(C(F)(F)F)cc3C(F)(F)F)c3ccc(Cl)cc23)=C1O
IC50 [1]: 21.5 µM
inhibition [6]: 86%

O=C1OCC(C(=O)c2cn(Cc3ccc(C(F)(F)F)cc3C(F)(F)F)c3ccc(F)cc23)=C1O
inhibition [6]: 37%

Cc1cc(C)cc(Cn2cc(C(=O)C3=C(O)C(=O)OC3)c3cc(Cl)ccc32)c1
IC50 [1]: 23.1 µM
selectivity ratio [3]: 3
EC50 [4]: 16.9 µM
CC50 [5]: 53.5 µM
inhibition [6]: 96%

COc1ccc2c(c1)c(C(=O)/C=C(\O)C(=O)O)cn2Cc1c(C)cc(C)cc1C
IC50 [1]: 33.1 µM
IC50 [2]: 420 nM
selectivity ratio [3]: 8
EC50 [4]: 3.23 µM
CC50 [5]: 23.5 µM
inhibition [6]: 72%

Cc1cc(C)c(Cn2cc(C(=O)/C=C(\O)C(=O)O)c3cc(F)ccc32)c(C)c1
IC50 [1]: 15.2 µM
IC50 [2]: 2510 nM
selectivity ratio [3]: 21
EC50 [4]: 5.14 µM
CC50 [5]: 104 µM
inhibition [6]: 71%

COc1ccc2c(c1)c(C(=O)/C=C(\O)C(=O)O)cn2Cc1cc(C)cc(C)c1
IC50 [1]: 53.9 µM
IC50 [2]: 1090 nM
selectivity ratio [3]: 23
EC50 [4]: 2.24 µM
CC50 [5]: 51 µM
inhibition [6]: 89%
